Screens as filed in PubChem BioAssay.
This is a sample that favours compounds with a hit; in the whole collection about 2% have one here.
FGF22 binding = binders of human FGF22 protein, primary screen, FGF22 synaptogenesis inhibitor project, biophysical, thermal shift, single point. recombinant FGF22 thermal shift, SYPRO orange fluorescence; percent of sucrose octasulfate shift, DMSO zero. activity (Tm shift, normalised), % at 9.99 µM. Fibroblast growth factor 22 (Homo sapiens), Q9HCT0. 340,000 compounds, 1.5% hits;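 active means mean Tm shift, scaled 0 neutral to 100 positive control, at about 1.3% or above, every replicate too, limit read from the data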
DAGLB inhibitor = DAGLB lipase inhibitors, primary screen, biochemical, fluorescence, HTS; 340,000 compounds, 0.059% hits; Diacylglycerol lipase-beta (Homo sapiens), Q8NCG7; AID 504411, 2011; HEK293T DAGLB membrane lysate, EnzChek fluorogenic substrate; inhibition, % at 5.17 µM; in the data active means inhibition above about 34%;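 further: 0% = enzyme with vehicle and 100% = wells lacking enzyme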
Target sequence (Q8NCG7 whole entry, looked up): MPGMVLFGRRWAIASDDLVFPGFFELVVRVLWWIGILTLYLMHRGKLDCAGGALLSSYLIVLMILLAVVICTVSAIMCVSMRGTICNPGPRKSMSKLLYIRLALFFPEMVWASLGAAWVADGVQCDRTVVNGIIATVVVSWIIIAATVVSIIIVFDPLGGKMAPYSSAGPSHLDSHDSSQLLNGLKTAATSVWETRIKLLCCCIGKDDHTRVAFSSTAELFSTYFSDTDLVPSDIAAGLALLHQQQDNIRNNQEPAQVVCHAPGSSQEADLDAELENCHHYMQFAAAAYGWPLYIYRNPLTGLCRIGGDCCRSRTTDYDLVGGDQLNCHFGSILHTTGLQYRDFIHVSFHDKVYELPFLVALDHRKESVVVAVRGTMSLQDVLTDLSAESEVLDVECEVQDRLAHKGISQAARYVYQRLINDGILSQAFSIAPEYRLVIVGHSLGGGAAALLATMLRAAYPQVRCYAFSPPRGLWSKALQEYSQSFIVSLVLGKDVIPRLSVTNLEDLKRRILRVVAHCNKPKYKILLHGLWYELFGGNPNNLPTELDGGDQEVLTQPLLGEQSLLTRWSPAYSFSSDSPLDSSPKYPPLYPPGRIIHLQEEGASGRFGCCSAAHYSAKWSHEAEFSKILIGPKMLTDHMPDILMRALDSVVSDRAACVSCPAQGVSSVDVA
VLA-4 inh = inhibition in human VLA-4 binding assay, primary screen, VLA-4 allosteric modulator project, MLPCN library, flow cytometry, VLA-4 expressing cells; inhibition, % (about 7 µM as worked out from the volumes in the protocol); 330,000 compounds, 0.2% hits; ligand binding flow cytometry; Integrin alpha-4 (Homo sapiens), P13612; in the data active means inhibition above about 50%
Exocytosis inh = LAMP-1 surface exposure blockers, TALL-104 cells – cell-based, flow cytometry, MLPCN library, primary screen. TALL-104 LAMP-1 surface exposure; cells stimulated with thapsigargin and PMA. AID 651702, 2012. inhibition, % at 10 µM. 360,000 compounds, 0.66% hits;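 active means inhibition above about 55%, limit read from the data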
MT1-MMP act inh = blockers of MT1-MMP proenzyme processing, primary screen, HT1080 RFP-PRO-GFP cells, GFP/RFP fluorescence; GFP/RFP ratio fluorescence, overnight; percent of plate control window, DMSO zero; Matrix metalloproteinase-14 (Homo sapiens), P50281; 360,000 compounds, 0.061% hits; GFP/RFP ratio change, % at 20 µM;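 active means GFP/RFP ratio change of at least 30% with cell ATP level not reduced by more than half and red fluorescence within 50% of control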
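Material – HT1080 RFP-PRO-GFP cells · Control set – DMSO wells and RFP-L50D-GFP cells · Incubation – overnight cell settling, then overnight compound exposure, 37 °C, 5% CO2 · Compound dosing – single-point 20 µM compound, 1% DMSO · Read-out – GFP/RFP fluorescence ratio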
ABCB6 inh MLPCN = ABCB6 transporter inhibitors, primary screen, K562-ABCB6 cells, flow cytometry, MLPCN library. ATP-binding cassette sub-family B member 6 (Homo sapiens), Q9NP58. K562-ABCB6 porphyrin accumulation, 1 h; active compounds read low. fluorescence ratio to DMSO, % at 10 µM. 360,000 compounds, 0.19% hits. AID 602162, 2011;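 active means fluorescence ratio to DMSO below 75%, the collection mean minus 3 SD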;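 further: signal is porphyrin accumulated inside mitochondria; 100% equals median channel fluorescence of DMSO control wells; lower ratio means ABCB6 inhibition with less porphyrin fluorescence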
Exocytosis CP01 = inhibitors of lytic granule exocytosis, confirmation, TALL-104 cells, flow cytometry, Cherry Pick01 | shares compounds with Exocytosis inh | LAMP-1 externalization; stimulated with PMA plus thapsigargin | inhibition, % at 10 µM | 1,500 compounds, 11% hits; in the data active means inhibition above about 60%;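 further: 0% = stimulated vehicle wells and 100% = unstimulated wells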
Active calls of the source: *; nt = no result shown.

SMILES	FGF22 binding	DAGLB inhibitor	VLA-4 inh	Exocytosis inh	MT1-MMP act inh	ABCB6 inh MLPCN	Exocytosis CP01
CC(=O)c1cccc(-c2ccnc3c2CC(C(=O)Nc2cccnc2)O3)c1 (stereo not given)	-0.3	nt	nt	-5.9	-1.1	96.0	nt
COc1ccccc1NNC(=O)C(O)(c1ccccc1OC)c1ccccc1OC	42.3	1.3	-8.2	-8.2	0.7	95.0	nt
C[C@H](CO)N1C[C@H](C)[C@@H](CN(C)S(=O)(=O)c2cn(C)cn2)OCCCC[C@H](C)Oc2ccc(NC(=O)Nc3ccc(C(F)(F)F)cc3)cc2C1=O	-0.1	nt	nt	nt	nt	nt	nt
Oc1ccccc1CN1CCCC(N2CCN(c3cccc(C(F)(F)F)c3)CC2)C1 (stereo not given)	-0.3	1.6	20.4	68.2*	-1.0	100.0	-11.3
O=C(Nc1sc2c(c1C(=O)NCc1ccco1)CCCC2)c1ccc2c(c1)OCO2	nt	-3.4	-1.6	59.2*	-5.1	98.0	-2.1
Cc1ccc(/C=C2/NC(=O)N(Cc3ccccc3)C2=O)o1	nt	1.2	-3.6	57.5*	-15.7	213.0	-9.1
Clc1ccccc1OCCCOc1cccc2cccnc12	0.5	-7.4	-6.8	88.0*	-0.6	98.0	-12.2
COc1ccc(-c2csc(NC(=O)CN3C(=O)C4CC=CCC4C3=O)n2)cc1 (stereo not given)	0.0	-1.9	2.5	-6.9	0.6	99.0	nt
O=C(O)/C=C/c1ccc([N+](=O)[O-])o1	0.1	2.5	-0.8	5.4	-7.7	98.0	nt
C[C@H](NC(=O)Nc1ccc2c(c1)OCCO2)C(=O)O	nt	0.6	-4.5	100.9*	1.3	103.0	-16.2
C[C@]12CCC3C4(C=CC5(C=C4C(=O)c4ccc(F)c(F)c4)C[C@@H](O)CC[C@]35C)C1CC[C@@]2(O)CN1CCC(C(N)=O)CC1 (stereo not given in full)	-0.2	nt	nt	nt	nt	nt	nt
CCOc1ccc2nc(C)cc(Nc3cccc([N+](=O)[O-])c3)c2c1	0.0	1.4	-0.1	90.2*	-1.1	95.0	80.0*
CN(C)S(=O)(=O)c1cccc(NC(=O)c2ccccc2OCc2ccc(F)cc2)c1	-0.1	-8.3	11.6	102.2*	0.0	97.0	-9.9
N#Cc1c(NC(=O)c2ccc(Br)o2)n(-c2ccccc2)c2nc3ccccc3nc12	0.1	3.7	-37.7	72.3*	-125.2	123.0	96.5*
C[C@@H]1CCCCO[C@H](CN(C)CC2CCCCC2)[C@H](C)CN([C@H](C)CO)C(=O)c2cc(NC(=O)Nc3ccc4c(c3)OCO4)ccc2O1	0.0	nt	nt	nt	nt	nt	nt
CN(C)CC(=O)Nc1ccc2c(c1)[C@H]1C[C@H](CC(=O)NC3CCCC3)O[C@@H](CO)[C@H]1O2	0.0	nt	nt	nt	nt	nt	nt
Cc1nc(C(=O)NCc2ccccc2)sc1C1(C)CC(c2cccc([N+](=O)[O-])c2)=NO1 (stereo not given)	0.1	-7.3	20.6	59.1*	6.0	96.0	-5.0
CCOC(=O)c1nnc(-c2ccc(C)cc2)nc1Sc1ccccc1Cl	nt	-0.5	-10.0	78.6*	-4.8	93.0	12.7
O=C(NCCN1CCCC1)[C@H]1[C@H](CO)[C@H]2Cn3c(cccc3=O)[C@@H]1N2C(=O)c1ccccc1	-0.2	nt	nt	nt	nt	nt	nt
CO[C@@H]1CN(C)C(=O)c2ccc(NC(=O)Cc3ccccc3)cc2OC[C@@H](C)N(CC2CC2)C[C@H]1C	0.0	nt	nt	nt	nt	nt	nt
C=CCn1c2ccccc2c2nnc(SCCCn3c(=O)[nH]c4ccccc43)nc21	nt	1.9	nt	66.7*	-4.9	82.0	12.1
CC[C@H](C)[C@H](NC(N)=O)C(=O)Nc1ccc(NC(C)=O)cc1	-0.1	2.5	-2.7	-3.2	3.1	93.0	nt
C[C@H]1CN([C@@H](C)CO)C(=O)c2cc(NS(C)(=O)=O)ccc2O[C@@H]1CN(C)C(=O)Nc1ccc(C(F)(F)F)cc1	-0.2	nt	nt	nt	nt	nt	nt
COc1cccc(N2CCc3c(C)nc4ccc(Cl)cc4c32)c1	0.0	0.9	-2.9	81.5*	-10.1	100.0	-7.3
CCOC(=O)c1nnc(-c2ccccc2)nc1Sc1c(Cl)cccc1Cl	nt	-8.4	14.8	95.8*	-0.8	89.0	56.7
SMILES	FGF22 binding	DAGLB inhibitor	VLA-4 inh	Exocytosis inh	MT1-MMP act inh	ABCB6 inh MLPCN	Exocytosis CP01
CN(C)S(=O)(=O)c1cccc(NC(=O)COc2ccc(C(=O)c3ccccc3)cc2)c1	-0.1	-1.2	-4.7	58.0*	-6.2	93.0	2.4
COc1ccc2c3c(n(C)c2c1)[C@@H](CO)N(C(=O)C1CCC1)CC31CCN(C(=O)Nc2cccc(F)c2)CC1	0.0	nt	nt	nt	nt	nt	nt
COc1ccc(F)cc1CN1CCN(c2ncnc3scc(-c4ccccc4)c23)CC1	0.0	nt	18.4	70.0*	-9.4	98.0	9.8
CCOc1ccc(NC(=O)c2ccc(F)cc2F)cc1	0.0	-1.2	17.0	62.1*	-2.2	97.0	-13.0
COc1ccc(C(C)=O)cc1COC(=O)c1cc2ccccc2cc1O	0.0	-15.7	-2.7	91.4*	-0.4	97.0	-5.5
C[C@@H]1CN([C@@H](C)CO)S(=O)(=O)c2ccc(C#CC(C)(C)O)cc2O[C@@H]1CN(C)C(=O)C1CCCCC1	0.1	nt	nt	nt	nt	nt	nt
CCC(=O)N1[C@@H]2Cn3c(ccc(-c4cncnc4)c3=O)[C@H]1[C@@H](C(=O)N1CCc3ccccc3C1)[C@@H]2CO	0.0	nt	nt	nt	nt	nt	nt
CCNC(=O)C1(C)CCCN(C(=O)c2cc3ccccc3s2)C1 (stereo not given)	0.0	nt	nt	9.5	0.1	97.0	nt
O=C(C[C@@H]1CC[C@@H](NC(=O)Cc2ccccn2)[C@@H](CO)O1)NCCc1ccncc1	0.0	nt	nt	nt	nt	nt	nt
C[C@@H]1CN([C@H](C)CO)C(=O)c2cccc(NS(=O)(=O)c3cccs3)c2O[C@@H]1CN(C)Cc1ccc(-c2ccccc2)cc1	-0.2	nt	nt	nt	nt	nt	nt
COc1ccc(N2CCN(c3ncnc4scc(-c5ccc(C)cc5)c34)CC2)cc1	-0.2	-6.1	5.6	80.4*	-9.8	91.0	-11.6
CC(C)(C)C(=O)NC(=O)Nc1ccccc1C(F)(F)F	0.0	-0.7	4.1	109.4*	-1.5	98.0	-8.7
O=C(NC(=S)Nc1ccc(O)cc1)c1ccccc1Cl	41.9	-3.8	-5.6	1.9	2.8	100.0	nt
C[C@H](CO)N1C[C@H](C)[C@H](CN(C)Cc2ccc(Cl)c(Cl)c2)Oc2ccc(NC(=O)CCN3CCOCC3)cc2CC1=O	-0.1	nt	nt	nt	nt	nt	nt
Cc1ccc(/C=N/NC(=O)CNC(=O)c2ccc(C)c([N+](=O)[O-])c2)o1	0.4	2.0	0.4	-3.3	-5.0	91.0	nt
